Reference: ChEMBL document CHEMBL3399918, “In vitro radical scavenging and cytotoxic activities of novel hybrid selenocarbamates” (Bioorg Med Chem, 2015)

What was measured:
MCF7 = assay: Cytotoxicity against human MCF7 cells after 72 hrs by MTT assay; type: functional; conditions: MCF7, 72 h; for CC50: read-out: LC50 (the source's name)
In short: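 MCF-7 cells grown in EMEM with 10% foetal calf serum, 2 mM L-glutamine, 100 units/mL penicillin, 100 µg/mL streptomycin. Exposed to five concentrations between 0.01 and 100 μM for 72 h, 37 °C, humidified 5% CO2; MTT read-out. GI50, TGI, LC50 relative to untreated controls; ≥3 independent experiments in quadruplicate.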

HT-29 = assay: Cytotoxicity against human HT-29 cells after 72 hrs by MTT assay; type: functional; conditions: HT-29, 72 h
In short: (§1)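 CCRF-CEM, HT-29, PC-3 and HTB-54 cells grown in RPMI 1640 with 10% foetal calf serum, 2 mM L-glutamine, penicillin/streptomycin, 10 mM HEPES (pH 7.4). Five concentrations, 0.01–100 μM, 72 h at 37 °C, 5% CO2; MTT read-out. GI50, TGI and LC50 versus untreated controls; at least 3 independent experiments in quadruplicate.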

CCRF-CEM = assay: Cytotoxicity against human CCRF-CEM cells after 72 hrs by MTT assay; type: functional; in short: as §1
[1] = Cytotoxicity against human PC3 cells after 72 hrs by MTT assay; type: functional; conditions: PC-3, 72 h; in short: as §1
[2] = Cytotoxicity against human HTB-54 cells after 72 hrs by MTT assay; type: functional; conditions: HTB-54, 72 h; for CC50: read-out: LC50 (the source's name); in short: as §1
[3] = Cytotoxicity against human 184B5 cells after 72 hrs by MTT assay; type: cell-based; conditions: for GI50 at 72 h: 184B5 cells; for LC50 / TGI: 184b5, 72 h
In short: (§2)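 Non-malignant lines: 184B5 (normal breast) in Hams F-12/DMEM (50:50) with published supplements; BEAS-2B (bronchial epithelium) in Hams F-12/DMEM (50:50) with 10% foetal calf serum, 2 mM L-glutamine, penicillin/streptomycin. Compounds at five concentrations, 0.01–100 μM, 72 h, 37 °C, 5% CO2; MTT read-out. GI50, TGI, LC50 relative to untreated controls; ≥3 independent experiments in quadruplicate.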

[4] = Cytotoxicity against human BEAS2B cells after 72 hrs by MTT assay; type: cell-based, BEAS-2B; conditions: for GI50 at 72 h: BEAS2B cells; for LC50 / TGI: beas-2b, 72 h; in short: as §2
[5] = Antioxidant activity assessed as ABTS radical scavenging activity by measuring Trolox equivalent antioxidant capacity after 6 mins; type: physicochemical; conditions: 0.1 h
In short: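 ABTS dissolved in deionized water at 1 mg/mL, oxidised to radical cation with potassium persulfate (2.45 mM final), kept overnight at room temperature in dark, then diluted with 50% ethanol to A741 = 0.700 ± 0.02. Compound (1 mg/mL ethanol stock) added 1:10 (0.1 mg/mL); A741 decrease read after 6 min against 50% ethanol blank. Trolox positive control; quadruplicate; TEAC from calibration curve.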

Row | Compound | GI50 (MCF7) [µM] | TGI (MCF7) [µM] | CC50 (MCF7) [µM] | GI50 (HT-29) [µM] | LC50 (HT-29) [µM] | TGI (HT-29) [µM] | GI50 (CCRF-CEM) [µM] | LC50 (CCRF-CEM) [µM] | TGI (CCRF-CEM) [µM] | GI50 [1] [µM] | LC50 (concentration causing 50% net cell kill) [1] [µM] | TGI [1] [µM] | GI50 [2] [µM] | TGI [2] [µM] | CC50 [2] [µM] | GI50 at 72 h [3] [µM] | LC50 [3] [µM] | TGI [3] [µM] | GI50 at 72 h [4] [µM] | LC50 [4] [µM] | other results
1 | O=C(Nc1ccc([Se][Se]c2ccc(NC(=O)OCC3c4ccccc4-c4ccccc43)cc2)cc1)OCC1c2ccccc2-c2ccccc21 | 22.6 | 52.9 | 83.3 | 17.8 | 80.3 | 49 | 14.9 | 71.4 | 43.2 | 9.2 | 70.3 | 38.8 | 36.8 | 60.5 | 84.3 | 6.5 | 59.4 | 19.7 | 7.1 | 64.1 | TGI [4]: 27.9 µM; Activity [5]: 0.93 µg/µL
2 | Cc1ccc(OC(=O)Nc2ccc([Se]C#N)cc2)cc1 | 9.9 | 39.9 | 69.8 | 8.8 | 68.7 | 38.8 | 17.4 | 72 | 44.7 | 7.6 | 65.1 | 32.3 | 17.3 | 44.2 | 71.1 | 4.4 | 46.9 | 8.7 | 5.6 | 58.3 | TGI [4]: 15.3 µM
3 | N#C[Se]c1ccc(NC(=O)OCC2=Cc3ccccc3S2(=O)=O)cc1 | 8.3 | 34.9 | 66.1 | 26.1 | 74.3 | 50.2 | 3.3 | 8.9 | 6.1 | 6.3 | 59.8 | 21.3 | 6.8 | 26.9 | 62.7 | 5.3 | 59.7 | 19.2 | 7.7 | 64.3 | TGI [4]: 29 µM; Activity [5]: 1.92 µg/µL
4 | O=C(Nc1ccc([Se][Se]c2ccc(NC(=O)Oc3ccc(F)cc3)cc2)cc1)Oc1ccc(F)cc1 | 8 | 33.7 | 64.3 | 18.5 | 85.3 | 51.9 | 8.7 | 68.8 | 37.6 | 4.9 | 64.5 | 31.3 | 26.7 | 51.8 | 77 | 3.7 | 47.8 | 8.6 | 0.7 | 61.8 | TGI [4]: 23.5 µM
5 | CCCOC(=O)Nc1ccc([Se]C#N)cc1 | 8 | 34.4 | 67.5 | 28.4 | 75.4 | 51.9 | 9.3 | 68.8 | 38.4 | 21.1 | 73.8 | 47.4 | 28.9 | 51.9 | 74.9 | 3.7 | 50.9 | 9.1 | 19.2 | 73.5 | TGI [4]: 46.3 µM; Activity [5]: 6.27 µg/µL
6 | N#C[Se]c1ccc(NC(=O)OCc2ccc([N+](=O)[O-])cc2)cc1 | 11.8 | 40.7 | 69.5 | 22.4 | 71.9 | 47.1 | 9.3 | 68.8 | 38.3 | 9 | 67.6 | 36.5 | 22.9 | 47.6 | 72.4 | 6 | 58.5 | 18 | 7.7 | 65.8 | TGI [4]: 32.8 µM; Activity [5]: 9.66 µg/µL
7 | O=C(Nc1ccc([Se][Se]c2ccc(NC(=O)Oc3ccc(Cl)cc3)cc2)cc1)Oc1ccc(Cl)cc1 | 12.4 | 46 | 79.6 | 9.9 | 76.9 | 43.4 | 10.8 | 76 | 43.4 | 1 | 82.6 | 28.1 | 28.6 | 60.8 | 93 | 2.5 | 52.6 | 8.9 | 0.1 | 64.7 | TGI [4]: 26.6 µM
8 | O=C(Nc1ccc([Se][Se]c2ccc(NC(=O)OCC3=Cc4ccccc4S3(=O)=O)cc2)cc1)OCC1=Cc2ccccc2S1(=O)=O | 3.2 | 5.7 | 8.2 | 3 | 7.8 | 5.4 | 2.3 | 7.5 | 4.9 | 3.8 | 7.9 | 5.8 | 4.4 | 6.3 | 8.2 | 2.6 | 7.5 | 5 | 3.5 | 7.9 | TGI [4]: 5.7 µM; Activity [5]: 5.78 µg/µL
9 | COc1cc([C@@H]2c3cc4c(cc3[C@@H](O[C@@H]3O[C@@H]5CO[C@@H](C)O[C@H]5[C@H](O)[C@H]3O)[C@H]3COC(=O)[C@H]23)OCO4)cc(OC)c1O [ETOPOSIDE] | 19.9 | > 100 | > 100 | 31.6 | – | > 100 | 1.6 | – | 50.5 | 0.6 | – | 4 | – | – | – | – | – | – | – | – | –
10 | COc1ccc(OC(=O)Nc2ccc([Se]C#N)cc2)cc1 | 22.4 | 48.2 | 74.1 | 13.6 | 69.6 | 41.5 | 13 | 70 | 41.5 | 7.5 | 71.6 | 44.6 | 23.7 | 48.5 | 73.3 | 4.5 | 59.6 | 19.2 | 25.2 | 71.6 | TGI [4]: 48.4 µM; Activity [5]: 2.58 µg/µL
11 | C=CCOC(=O)Nc1ccc([Se]C#N)cc1 | 15 | 43.1 | 71.2 | 24.5 | 72.8 | 48.6 | 9.2 | 68.6 | 38.1 | 17.6 | 71.8 | 44.7 | 27 | 50.1 | 73.3 | 5 | 53.8 | 9.8 | 21.4 | 73.5 | TGI [4]: 47.4 µM
12 | O=C(Nc1ccc([Se][Se]c2ccc(NC(=O)OCc3ccc([N+](=O)[O-])cc3)cc2)cc1)OCc1ccc([N+](=O)[O-])cc1 | 20.6 | 52.8 | 85 | 16.7 | 75.9 | 46.3 | 8.6 | 68.1 | 36.5 | 6.4 | 69.2 | 27.1 | 31.8 | 55.6 | 79.4 | 6 | 56.5 | 13.8 | 6.3 | 61.6 | TGI [4]: 22.5 µM
